Results gathered from unrelated publications.
Target: Mitogen-activated protein kinase kinase kinase kinase 5 (MAP4K5, Homo sapiens, UniProt Q9Y4K4)

F[C@@H]1CCN(c2nccc(-c3cnn4ncccc34)n2)C1  remaining binding (binding; 1 µM): 79%
O=C(NCC1CCOCC1)c1n[nH]cc1NC(=O)c1c(F)cccc1F  remaining binding (binding; competition with immobilised ligand; 1 µM): 89%
CNC(=O)c1ccc(Nc2ncc(C(F)(F)F)c(NCc3nccnc3N(C)S(C)(=O)=O)n2)cc1  remaining binding (cell-free assay; competition with immobilised ligand; 0.1 µM): 100%
O=C(NCCCN1CCOCC1)c1ccc(Nc2nccc(-c3cc4ccccc4s3)n2)cc1  remaining binding (binding; competition with immobilised ligand; 1 µM): 82%
Cc1c(NC(=O)c2cc(C(N)=O)nc3cc(F)ccc23)c(C(F)(F)F)nn1Cc1ccc(C#N)cc1  remaining binding (cell-free assay; competition with immobilised ligand; 1 µM): 74%
Nc1ncc2c(n1)-c1c([nH]c3ccc(C#CC4CC4)cc13)CCCC2  remaining binding (binding; competition with immobilised ligand; 1 µM): 82%
FC(F)(F)Oc1cccc(-c2cnc3ccc(-c4ccncc4)nn23)c1  remaining binding (cell-free assay; competition with immobilised ligand; 5 µM): 77%
N[C@@H]1CCN(c2nccc(-c3cnn4ncccc34)n2)C1  remaining binding (binding; 1 µM): 100%
O=C(NCCCN1CCOCC1)c1ccc(Nc2ncc(Cl)c(-c3ccc(Cl)s3)n2)cc1  remaining binding (binding; competition with immobilised ligand; 1 µM): 63%
O=C(N1CCS(=O)(=O)CC1)N1C[C@H](c2ccc(OC(F)(F)F)cc2)C[C@H](c2nc(C3CC3)no2)C1  remaining binding (cell-free assay; competition with immobilised ligand; 1 µM): 100%
C[C@@H](c1ccc(-n2cnc3c(N)ncnc32)cc1)N1CCc2nn(C)c(Cc3ccccc3)c2C1=O  remaining binding (binding; competition with immobilised ligand; 0.1 µM): 87%
CC(=O)Nc1c(C(C)=O)c(=O)n(C)c2nc(-c3ccc(Cl)cc3Cl)c(-c3ccc(Cl)cc3)cc12  remaining binding (cell-free assay; competition with immobilised ligand; 1 µM): 100%
COc1cnc(Nc2cccc(S(N)(=O)=O)c2)nc1N1CCN(c2ccccc2)C(=O)C1  remaining binding (binding; competition with immobilised ligand; 1 µM): 100%
CN(C)c1ncc(F)c(-c2cnn3ncccc23)n1  remaining binding (binding; 1 µM): 100%
O=C(O)[C@@H]1[C@@H](Cn2nnc3ccccc3c2=O)CC[C@H]1C(=O)c1ccc(OCCC2CCOCC2)cc1  remaining binding (cell-free assay; competition with immobilised ligand; 1 µM): 100%
C[C@@H]1CCN(c2nccc(-c3cnn4ncccc34)n2)C1  remaining binding (binding; 1 µM): 93%
O=C(c1ccc(Nc2ncc(Cl)c(-c3ccc(Cl)s3)n2)cc1)N1CCC(N2CCCC2)CC1  remaining binding (binding; competition with immobilised ligand; 1 µM): 45%
CN(C)c1nccc(-c2cnn3ncccc23)n1  remaining binding (binding; 1 µM): 88%
O=c1nc(-c2ccccn2)sc2ccccc12  remaining binding (binding; competition with immobilised ligand; 1 µM): 100%
Cc1cnn2ncc(-c3ccnc(N(C)C)n3)c2c1  remaining binding (binding; 1 µM): 67%
C=CC(=O)N1CCC(C(=O)NCC(=O)N2CCN(c3nc(-c4cnc(N)nc4C(F)F)nc(N4CCOCC4)n3)CC2)CC1  remaining binding (binding; competition with immobilised ligand; 1 µM): 95%
